The test system of assay [1] is K562. Briefly: Antiproliferative activity against human K562 cells at 1 uM after 72 hrs by MTS assay. The format is functional. The settings on record: K562, 72 h. In outline: (§1)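 Cells kept in Glutamax RPMI with 10% fetal calf serum, penicillin and streptomycin, at 37 °C in 5% CO2. Plated at 500–800 cells/well and left 24 h before adding compound in DMSO (10^-6 or 10^-5 M final). Exposure was continuous for 72 h, then MTS read-out at 490 nm, in triplicate. Percent inhibition was taken from absorbance versus control wells after blank subtraction.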
For orientation: Tetrazolium dyes change colour on reduction, which living cells bring about.

Assay [2] relates to K562. Briefly: Antiproliferative activity against human K562 cells at 10 uM after 72 hrs by MTS assay. The format is functional. To be noted: K562, 72 h. The gist of the method: as §1
Assay [3] relates to HL-60. Put plainly: Antiproliferative activity against human HL60 cells at 10 uM after 72 hrs by MTS assay. Format: functional. To be noted: HL-60, 72 h. In outline:
as §1

Assay [4] deals with HL-60. Briefly: Antiproliferative activity against human HL60 cells at 1 uM after 72 hrs by MTS assay. The format is functional. To be noted: HL-60, 72 h. The gist of the method:
as §1

For assay [5], the species on record is Sus scrofa. Put plainly: Inhibition of pig CK1 assessed as residual enzyme activity at 10 uM.
In assay [6] the target is Dual specificity tyrosine-phosphorylation-regulated kinase 1A (Rattus norvegicus) (UniProt Q63470). Put plainly: Inhibition of rat GST-fused Dyrk1a expressed in Escherichia coli assessed as residual enzyme activity at 10 uM.
Assay [7] is filed under the species Sus scrofa. Briefly: Inhibition of pig GSK3 assessed as residual enzyme activity at 10 uM.
For assay [8], the target named is Cyclin-dependent kinase 5/CDK5 activator 1 (Homo sapiens) (UniProt Q00535+Q15078). Put plainly: Inhibition of GST-CDK5/p25 expressed in Escherichia coli assessed as residual enzyme activity at 10 uM.
Chain of Cyclin-dependent kinase 5/CDK5 activator 1 (Homo sapiens) (Q00535 whole entry): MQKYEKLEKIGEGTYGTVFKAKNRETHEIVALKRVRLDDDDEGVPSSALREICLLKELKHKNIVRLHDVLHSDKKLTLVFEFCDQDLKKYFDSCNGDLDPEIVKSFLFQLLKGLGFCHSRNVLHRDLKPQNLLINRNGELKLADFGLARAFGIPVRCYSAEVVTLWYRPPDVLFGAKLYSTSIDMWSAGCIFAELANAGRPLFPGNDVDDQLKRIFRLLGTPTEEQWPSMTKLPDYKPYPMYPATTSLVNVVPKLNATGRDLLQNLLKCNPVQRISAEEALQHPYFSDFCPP
Chain of Cyclin-dependent kinase 5/CDK5 activator 1 (Homo sapiens) (Q15078 99-307 partner limits assumed): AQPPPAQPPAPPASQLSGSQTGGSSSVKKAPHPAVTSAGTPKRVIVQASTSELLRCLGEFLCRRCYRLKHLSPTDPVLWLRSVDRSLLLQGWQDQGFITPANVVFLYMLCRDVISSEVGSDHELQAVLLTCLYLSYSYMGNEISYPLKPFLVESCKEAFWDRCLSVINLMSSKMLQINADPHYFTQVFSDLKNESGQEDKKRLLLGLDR
Assay [9] has as its system K562. Briefly: Antiproliferative activity against human K562 cells at 0.25 nM after 72 hrs by MTS assay. The settings on record: K562, 72 h. Format: functional.
In assay [10] the test system is HL-60. Put plainly: Antiproliferative activity against human HL60 cells at 0.25 nM after 72 hrs by MTS assay. Format: functional. To be noted: HL-60, 72 h.

Among the data in ChEMBL document CHEMBL1158396 (2009) are inhibition and Activity values, retold here.

As to `CC(=O)OC[C@H]1O[C@@H](N2C(=O)/C(=C3/C(=O)Nc4ncc(C#CCCO)cc43)c3ccccc32)[C@H](OC(C)=O)[C@@H](OC(C)=O)[C@@H]1OC(C)=O`, the inhibition at 1 µM with K562 [1] came to 5%; in the assay with HL-60 [4], 0%. Also, the inhibition at 10 µM in the assay with K562 [2] came to 10%; in the assay with HL-60 [3] it was 0%.

As for `CC(=O)OC[C@H]1O[C@@H](N2C(=O)/C(=C3/C(=O)Nc4ncc(Br)cc43)c3cc(Br)ccc32)[C@H](OC(C)=O)[C@@H](OC(C)=O)[C@@H]1OC(C)=O`, the values for the inhibition at 1 µM with K562 [1] and in the assay with HL-60 [4] were 3% and 0%, respectively. The Activity (in the assay listed under Sus scrofa [5]; in assay [6]; in the assay filed under Sus scrofa [7]; in assay [8]) was over 65% throughout. The results for the inhibition at 10 µM in the assay with K562 [2] and in the assay with HL-60 [3] were 4% and 0%, respectively.

Regarding `CC(=O)O[C@@]12CO[C@@H]1C[C@H](O)[C@@]1(C)C(=O)[C@H](O)C3=C(C)[C@@H](OC(=O)[C@H](O)[C@@H](NC(=O)OC(C)(C)C)c4ccccc4)C[C@@](O)([C@@H](OC(=O)c4ccccc4)[C@H]21)C3(C)C` [DOCETAXEL], the inhibition at 0.00025 µM in the assay with K562 [9] is 32%; with HL-60 [10], 46%.

`CC(=O)OC[C@H]1O[C@@H](N2C(=O)/C(=C3/C(=O)Nc4ncc(C#CCNC(=O)OCc5ccccc5)cc43)c3ccccc32)[C@H](OC(C)=O)[C@@H](OC(C)=O)[C@@H]1OC(C)=O`: the results for the inhibition at 1 µM in the assay with K562 [1] and in the assay on HL-60 [4] were 4% and 0%, respectively. The Activity (in the assay listed under Sus scrofa [5]; in [6]; in the assay filed under Sus scrofa [7]; in assay [8]) was over 65% throughout. Moreover, the results for the inhibition at 10 µM with K562 [2] and with HL-60 [3] were 59% and 11%, respectively.

`CC(=O)OC[C@H]1O[C@@H](N2C(=O)/C(=C3/C(=O)Nc4ccc(I)cc43)c3ccccc32)[C@H](OC(C)=O)[C@@H](OC(C)=O)[C@@H]1OC(C)=O`: the Activity in assay [6] and in [8] was over 65% in each case.

In the case of `CC(=O)OC[C@H]1O[C@@H](N2C(=O)/C(=C3/C(=O)Nc4ccc(C#CCNC(=O)OCc5ccccc5)cc43)c3cc(Br)ccc32)[C@H](OC(C)=O)[C@@H](OC(C)=O)[C@@H]1OC(C)=O`, the results for the inhibition at 1 µM in the assay with K562 [1] and with HL-60 [4] were 1% and 0%, respectively. Further, the Activity (in the assay listed under Sus scrofa [5]; in assay [6]; in the assay listed under Sus scrofa [7]; in assay [8]) was over 65% in each case. Besides, the inhibition at 10 µM was 2% in the assay on K562 [2] and 0% with HL-60 [3].

With `CC(=O)OC[C@H]1O[C@@H](N2C(=O)/C(=C3/C(=O)Nc4ncc(C#CCNC(=O)OCc5ccccc5)cc43)c3cc(Br)ccc32)[C@H](OC(C)=O)[C@@H](OC(C)=O)[C@@H]1OC(C)=O`, the inhibition at 1 µM in the assay with K562 [1] and in the assay with HL-60 [4] was 0% each time. Also, the figures for the inhibition at 10 µM in the assay with K562 [2] and in the assay with HL-60 [3] were 5% and 0%, respectively.

Turning to `CC(=O)OC[C@H]1O[C@@H](N2C(=O)/C(=C3/C(=O)Nc4ncc(I)cc43)c3ccccc32)[C@H](OC(C)=O)[C@@H](OC(C)=O)[C@@H]1OC(C)=O`, the inhibition at 1 µM in the assay with K562 [1] and with HL-60 [4] was 0% in each case. For the same molecule, the Activity (in the assay listed under Sus scrofa [5]; in [6]; in the assay listed under Sus scrofa [7]; in [8]) was over 65% throughout. Further, the inhibition at 10 µM with K562 [2] turned out to be 47%; in the assay on HL-60 [3] it was 1%.

In the case of `CC(=O)OC[C@H]1O[C@@H](N2C(=O)/C(=C3/C(=O)Nc4ncc(I)cc43)c3cc(Br)ccc32)[C@H](OC(C)=O)[C@@H](OC(C)=O)[C@@H]1OC(C)=O`, the inhibition at 1 µM in the assay on K562 [1] and in the assay with HL-60 [4] was 0% throughout. Further, the inhibition at 10 µM in the assay with K562 [2] is 3%; in the assay on HL-60 [3], 0%.

Regarding `CC(=O)OC[C@H]1O[C@@H](N2C(=O)/C(=C3/C(=O)Nc4ccc(I)cc43)c3cc(Br)ccc32)[C@H](OC(C)=O)[C@@H](OC(C)=O)[C@@H]1OC(C)=O`, the inhibition at 1 µM in the assay with K562 [1] and in the assay with HL-60 [4] was 0% throughout. The Activity (in the assay filed under Sus scrofa [5]; in assay [6]; in the assay listed under Sus scrofa [7]; in assay [8]) was over 65% throughout. Moreover, the inhibition at 10 µM is 3% in the assay on K562 [2] and 0% in the assay on HL-60 [3].

As for `CC(=O)OC[C@H]1O[C@@H](N2C(=O)/C(=C3/C(=O)Nc4ccc(C#CCCO)cc43)c3ccccc32)[C@H](OC(C)=O)[C@@H](OC(C)=O)[C@@H]1OC(C)=O`, the inhibition at 1 µM in the assay on K562 [1] came out at 2%; in the assay with HL-60 [4] it was 0%. Also, the Activity (in the assay listed under Sus scrofa [5]; in assay [6]; in the assay filed under Sus scrofa [7]; in assay [8]) was over 65% each time. Besides, the inhibition at 10 µM with K562 [2] came to 33%; with HL-60 [3], 8%.

With `CC(=O)OC[C@H]1O[C@@H](N2C(=O)/C(=C3/C(=O)Nc4ccc(C#CCNC(=O)OCc5ccccc5)cc43)c3ccccc32)[C@H](OC(C)=O)[C@@H](OC(C)=O)[C@@H]1OC(C)=O`, the inhibition at 1 µM in the assay on K562 [1] and in the assay on HL-60 [4] was 0% each time. Besides, the Activity (in the assay filed under Sus scrofa [5]; in [6]; in the assay listed under Sus scrofa [7]; in assay [8]) was over 65% in each case. Moreover, the inhibition at 10 µM came out at 6% in the assay with K562 [2] and 1% in the assay on HL-60 [3].

For the molecule `CC(=O)OC[C@H]1O[C@@H](N2C(=O)/C(=C3/C(=O)Nc4ncc(Br)cc43)c3ccccc32)[C@H](OC(C)=O)[C@@H](OC(C)=O)[C@@H]1OC(C)=O`, the Activity in assay [6] and in assay [8] was over 65% throughout.

As a reminder, the inhibition is the drop in the measured response relative to a control, in per cent.
